MrgX1 antag: human MrgX1 receptor antagonism, primary screen | 310,000 compounds, 1.3% hits | MRGX1-HEK293 calcium flux, Fluo-4, BAM8-22 antagonism; hits give low values | B-score at 10 µM;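 active = calcium-response B-score plate-corrected more than 3 library SD below zero, starting fluorescence within 5 deviations, no agonist response on first addition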;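 also: peak minus trough fluorescence over baseline after final BAM8-22 challenge near maximal dose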
Target sequence (Q96LB2 whole entry, looked up): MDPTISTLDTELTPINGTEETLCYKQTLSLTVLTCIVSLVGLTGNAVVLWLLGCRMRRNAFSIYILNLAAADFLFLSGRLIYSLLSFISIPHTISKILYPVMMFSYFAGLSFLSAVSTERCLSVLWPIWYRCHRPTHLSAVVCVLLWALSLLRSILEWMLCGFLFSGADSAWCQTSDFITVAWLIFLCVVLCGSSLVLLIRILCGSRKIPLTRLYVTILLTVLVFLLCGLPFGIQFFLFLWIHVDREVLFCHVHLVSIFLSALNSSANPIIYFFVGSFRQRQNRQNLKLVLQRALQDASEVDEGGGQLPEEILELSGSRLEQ
RGS4 pot: RGS4 potentiation or activation; HEK293 M3R/inducible RGS4, carbachol calcium flux Fluo4; hits give low values; B-score at 10 µM; AID 463111; 310,000 compounds, 0.92% hits;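 active = B-score of the integrated calcium signal more than 4 SD below the library mean, with starting fluorescence not abnormally high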;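 also: negative B-score means reduced calcium response which marks RGS4 activation or potentiation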
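test system = M3R-expressing HEK293 line, RGS4 induced by doxycycline | probe or stimulus = carbachol at ECmax as muscarinic agonist stimulus | timing = dye loading 30 min 37 °C, buffer rest 30 min RT | signal = calcium dye Fluo4 fluorescence | evaluation = B score from integrated fluorescence ratio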
MrgX1 allo act: human MrgX1 positive allosteric modulation, primary screen | B-score at 10 µM | 310,000 compounds, 0.63% hits | AID 588675 | MrgX1-HEK293, Fluo-4 calcium flux, FDSS; hits give high values;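 active = plate-corrected calcium response at least 3 library SD above typical, normal starting fluorescence, not activating the receptor alone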;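 also: compound read alongside a low EC10 to EC30 dose of BAM8-22 agonist; peak minus trough fluorescence over baseline measured at the second addition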
RGS4 block: human RGS4 inhibition; P49798; B-score at 10 µM; HEK293 M3R/RGS4 inducible, Fluo-4 calcium flux; hits give high values; triggered by carbachol at its EC20; 310,000 compounds, 0.45% hits;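 active = B-score, a plate-corrected calcium signal, over three deviations above library mean, with baseline fluorescence within five deviations of library mean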;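 also: RGS4 expression induced by doxycycline in cells with stable M3 receptor; B-score is computed from the integrated fluorescence ratio over baseline after carbachol; higher B-score means a larger calcium signal and so more RGS4 inhibition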
MrgX1 ag: human MrgX1 receptor agonism, primary screen | Q96LB2 | MrgX1-HEK293 cells, Fluo-4 calcium fluorescence, agonist mode; hits give high values | B-score at 10 µM | 310,000 compounds, 0.44% hits;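 active = calcium response B-score plate-corrected fluorescence ratio at least 3 library SD, with starting fluorescence B-score inside 5 SD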
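System: HEK293 cells stably expressing human MrgX1 receptor; Dosing: test compound in the initial addition of three; Schedule: overnight plating, then 30 min 37 °C plus 30 min room-temperature dye loading; Detection: kinetic calcium dye fluorescence, Fluo-4 NW; Controls: per-plate positive and negative controls for Z′ factor.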
Numbers without * were called inactive; i = inactive; . = not tested or not shown; ! = not confirmed by another sample. In the library only some 3.5% were active in any assay of this set; here they are far more common.

SMILES	MrgX1 antag	RGS4 pot	MrgX1 allo act	RGS4 block	MrgX1 ag
O=[N+]([O-])c1cc(-c2nnc(Nc3ccc(O)cc3)c3ccccc23)ccc1N1CCOCC1	-4.7*	i	i	i	i
CC(C)(C)CC(=O)NC(=S)Nc1ccccc1[N+](=O)[O-]	-5.7*	i	i	i	i
CC(Cc1nnc(SCC(=O)O)n1N)c1ccccc1 (configuration not stated)	i	i	i	i	i
Cc1cc(=O)oc2cc(NC(=O)C(CCCN=C(N)N)NC(=O)OCc3ccccc3)ccc12 (configuration not stated)	i	i	i	i	i
COc1cccc(OC)c1OCCCN1CCC(Cc2ccccc2)CC1	i	i	i	i	i
O=C(c1cc(-c2ccc(Cl)cc2Cl)on1)N1CCCC1	i	i	i	i	i
Cn1cc(S(=O)(=O)Oc2ccccc2)c(=O)n(C)c1=O	i	i	i	i	i
COc1ccccc1CCC(=O)Nc1ccc2c(c1)CN(Cc1ccc(C)o1)CC2	i	i	i	i	i
S=C(Nc1cccc(Cl)c1)Nc1ccccc1Oc1ccccc1	-5.8*	i	i	i	i
COc1ccc(S(=O)(=O)CC(=O)c2cc3cccc(C)c3oc2=O)cc1	i	i	i	i	42*
CC(C)CCN(C(=S)Nc1cccc(F)c1)C(C)c1cccs1 (configuration not stated)	i	i	10*	i	i
CCC(Sc1nc2ncccc2[nH]1)C(=O)NC1CCC(C)CC1 (configuration not stated)	i	i	i	i	i
CCC1Oc2ccccc2N(CC(=O)NCCCN2CCN(Cc3ccccc3)CC2)C1=O (configuration not stated)	-5.3*	i	i	i	i
Clc1ccc(-n2nnnc2-c2cnc(-c3ccncc3)nc2-c2cccs2)cc1	i	i	i	i	i
COc1ccc(N2CCN(C(=O)Cc3ccc(S(=O)(=O)N4CCOCC4)s3)CC2)cc1	i	i	i	i	i
CC1CCN(C(=O)CSc2n[nH]c(-c3cccs3)n2)CC1	i	i	i	i	i
CC(=O)N(c1nc(/C=C\C(=O)O)cs1)c1ccccc1F	i	i	i	i	32*
COc1cccc(N2C(=O)CC(NNc3nc4ccccc4s3)C2=O)c1 (configuration not stated)	i	i	i	i	30*
O=C(O)c1ccc(CSc2nc(-c3ccc(Cl)cc3)cc(C(F)(F)F)n2)cc1	i	-7.5*	i	i	i
CCOc1cc(/C=C2/NC(=O)NC2=O)cc([N+](=O)[O-])c1O	-7.7*	i	i	i	i
CC1CCN(Cc2cc(=O)oc3cc4c(cc23)CCCC4)CC1	i	i	8.5*	i	i
O=C(Nc1ccccc1F)Nc1cc(S(=O)(=O)N2CCOCC2)ccc1N1CCCC1	i	i	i	i	i
O=C(C1COc2ccccc2O1)N1CCN(c2nc3c(F)cc(F)cc3s2)CC1 (configuration not stated)	i	i	i	i	i
CCN(CC)S(=O)(=O)c1cc(NC(=O)COc2ccc(C#N)cc2OC)ccc1C	-6.8*	i	i	i	i
C=CCn1c(SCCCC)nc(O)cc1=O	i	i	10*!	i	i
SMILES	MrgX1 antag	RGS4 pot	MrgX1 allo act	RGS4 block	MrgX1 ag
CCCN(CCC)C(=O)Cn1c(=O)c2ccccc2n2c(=S)sc(-c3ccccc3C)c12	-4.6*	i	i	i	i
NS(=O)(=O)c1ccc(CCNC(=O)NC23CC4CC(CC(C4)C2)C3)cc1	i	i	i	i	i
COCCn1c(SCC(=O)N(C(C)C)C(C)C)nnc1-c1cc2ccccc2cc1O	i	i	6.6*	i	i
Cc1[nH]n(-c2ccccc2)c(=O)c1C(c1ccccc1[N+](=O)[O-])C(C#N)C#N (configuration not stated)	i	i	i	i	36*
O=S(=O)(Nc1nc2ccccc2s1)c1cc(F)ccc1F	i	i	i	i	i
CCOc1ncccc1C(=O)Nc1cccc(C(=O)Nc2cccc(S(=O)(=O)CCO)c2)c1	-5.3*	i	i	i	i
CC1=N/C(=C\c2ccc([N+](=O)[O-])cc2)C(=O)N1c1ccc(Cl)cc1	i	i	i	i	i
COC(=O)CC1=C(C(=O)OC)C(c2cccc(OCC(N)=O)c2)C(C#N)=C(N)O1 (configuration not stated)	i	i	i	i	34*

Assay outcomes from PubChem.
